In test [1] the test system is Vero. Kind of test: In vitro antiviral activity against parainfluenza type 3(para 3) virus was determined in african green monkey kidney (vero,V) expressed as virus rating. Toxic level(>1000 ug/mL). It is filed as functional, Chlorocebus sabaeus. A digest of the protocol: (§1)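 Cell monolayers (18 h) infected with 320 TCID50 of virus. Compound was added within 15–30 min at half-log dilutions from 1000 to 1 μg/mL. After 72 h at 37 °C in 5% CO2, CPE was scored 0–4 by microscopy. VR = sum of (virus control − treated) scores, halved at partially toxic levels, divided by 10 × test cups per drug level.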

For test [2], the system named is HEp-2. Kind of test: In vitro antiviral activity against vaccinia(VV) virus was determined in human laryngeal epithelioma (HEp-2,H)expressed as virus rating. Toxic level(100 ug/mL). It counts as functional. Summed up:
as §1

Test [3] has as its system HEp-2. The experiment in a line: In vitro antiviral activity against herpes simplex type 1 (HSV-1) virus was determined in human laryngeal epithelioma (HEp-2,H)expressed as virus rating. Toxic level(100 ug/mL). It counts as functional. Summed up: as §1
Test [4] relates to HEp-2. Kind of test: In vitro antiviral activity against parainfluenza type 3 (para3) virus was determined in human laryngeal epithelioma (HEp-2,H)expressed as virus rating. Toxic level(100 ug/mL). It is filed as functional. Summed up:
as §1

Test [5] deals with Vero. The experiment in a line: In vitro antiviral activity against herpes simplex type 1 (HSV-1) virus was determined in african green monkey kidney (vero,V) expressed as virus rating. Toxic level(>1000 ug/mL). It is filed as functional, Chlorocebus sabaeus. A digest of the protocol: as §1
Test [6] relates to Vero. The experiment in a line: In vitro antiviral activity against vaccinia(VV) virus was determined in african green monkey kidney (vero,V) expressed as virus rating. Toxic level(>1000 ug/mL). It is filed as functional, Chlorocebus sabaeus. Summed up:
as §1

Test [7] relates to Vero. The experiment in a line: Percentage plaque reduction was determined against rift valley fever(RVF) virus in african green monkey kidney (vero,V) at a conc of <25 ug/mL. Toxic level(10 ug/mL). It counts as functional, Chlorocebus sabaeus.
The subject of test [8] is Vero. Kind of test: Percentage plaque reduction was determined against venezuelan equine encephalitis (VEE) virus in african green monkey kidney (vero,V) at a conc of 100-250 ug/mL. Toxic level(10 ug/mL). It counts as functional, Chlorocebus sabaeus.
Test [9] has as its system Vero. The experiment in a line: Percentage plaque reduction was determined against venezuelan equine encephalitis (VEE) virus in african green monkey kidney (vero,V) at a conc of 25-100 ug/mL. Toxic level(10 ug/mL). It counts as functional, Chlorocebus sabaeus.
Test [10] concerns Vero. Kind of test: In vitro antiviral activity against herpes simplex type 1 (HSV-1) virus was determined in african green monkey kidney (vero,V) expressed as virus rating. Toxic level(10 ug/mL). It counts as functional, Chlorocebus sabaeus. A digest of the protocol: as §1
The test system of test [11] is Vero. Kind of test: Percentage plaque reduction was determined against yellow fever (YF) virus in african green monkey kidney (vero,V).Toxic level(10 ug/mL). It is filed as functional, Chlorocebus sabaeus.
The subject of test [12] is Vero. Kind of test: Percentage plaque reduction was determined against venezuelan equine encephalitis (VEE) virus in african green monkey kidney (vero,V) at a conc of <25 ug/mL. It is filed as functional, Chlorocebus sabaeus.
Test [13] has as its system Vero. Kind of test: Percentage plaque reduction was determined against Sandfly fever (SF) virus in african green monkey kidney (vero,V) at a conc of <25 ug/mL. Toxic level(10 ug/mL). It is filed as functional, Chlorocebus sabaeus. A digest of the protocol: (§2)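 Infected Vero 24-well monolayers: virus adsorbed 1 h at 37 °C, then overlaid with agar holding dilutions of compound and incubated again at 37 °C with CO₂. Plaques were stained with crystal violet and counted. Inhibition was scored as % plaque reduction bands (10-30%, 31-60%, 61-90%), each tied to a drug concentration range.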

Test [14] relates to Vero. Kind of test: Percentage plaque reduction was determined against Sandfly fever (SF) virus in african green monkey kidney (vero,V) at a conc of 100-250 ug/mL. Toxic level(10 ug/mL). It is filed as functional, Chlorocebus sabaeus.
The subject of test [15] is Vero. The experiment in a line: Percentage plaque reduction was determined against rift valley fever(RVF) virus in african green monkey kidney (vero,V) at a conc of 25-100 ug/mL. Toxic level(10 ug/mL). It counts as functional, Chlorocebus sabaeus.
For test [16], the system named is Vero. The experiment in a line: Percentage plaque reduction was determined against Sandfly fever (SF) virus in african green monkey kidney (vero,V) at a conc of 250-500 ug/mL. Toxic level(10 ug/mL). It counts as functional, Chlorocebus sabaeus.
Test [17] relates to Vero. Kind of test: Percentage plaque reduction was determined against pichinde(PICH) virus in african green monkey kidney (vero,V).Toxic level(10 ug/mL). It counts as functional, Chlorocebus sabaeus. A digest of the protocol:
as §2

The subject of test [18] is Vero. The experiment in a line: Percentage plaque reduction was determined against venezuelan equine encephalitis (VEE) virus in african green monkey kidney (vero,V) at a conc of 250-500 ug/mL. Toxic level(10 ug/mL). It counts as functional, Chlorocebus sabaeus.
Test [19] has as its system Vero. Kind of test: Percentage plaque reduction was determined against Sandfly fever (SF) virus in african green monkey kidney (vero,V) at a conc of 25-100 ug/mL. Toxic level(10 ug/mL). It is filed as functional, Chlorocebus sabaeus.
Test [20] deals with Vero. The experiment in a line: Percentage plaque reduction was determined against rift valley fever(RVF) virus in african green monkey kidney (vero,V) at a conc of 100-250 ug/mL. Toxic level(10 ug/mL). It is filed as functional, Chlorocebus sabaeus.
Test [21] has as its system Vero. Kind of test: Percentage plaque reduction was determined against rift valley fever(RVF) virus in african green monkey kidney (vero,V) at a conc of 250-500 ug/mL. Toxic level(10 ug/mL). It is filed as functional, Chlorocebus sabaeus.
Test [22] relates to Vero. The experiment in a line: In vitro antiviral activity against herpes simplex type 1 (HSV-1) virus was determined in african green monkey kidney (vero,V) expressed as virus rating. Toxic level(100 ug/mL). It is filed as functional, Chlorocebus sabaeus. A digest of the protocol:
as §1

Test [23] concerns HEp-2. The experiment in a line: In vitro antiviral activity against parainfluenza type 3(para 3) virus was determined in human laryngeal epithelioma (HEp-2,H)expressed as virus rating. Toxic level(100 ug/mL). It counts as functional. A digest of the protocol:
as §1

In test [24] the test system is Vero. Kind of test: In vitro antiviral activity against vaccinia(VV) virus was determined in african green monkey kidney (vero,V) expressed as virus rating. Toxic level(100 ug/mL). It counts as functional, Chlorocebus sabaeus. Summed up: as §1
Test [25] deals with Vero. Kind of test: In vitro antiviral activity against parainfluenza type 3(para 3) virus was determined in african green monkey kidney (vero,V) expressed as virus rating. Toxic level(100 ug/mL). It counts as functional, Chlorocebus sabaeus. A digest of the protocol: as §1

A value given as a limit tells only on which side of the number the result lay.

On to `CSc1ncnc2c1ccn2[C@@H]1O[C@H](CO)[C@@H](O)[C@H]1O`, for which the Virus rating in [1] was determined as 0.9; in test [2], 1.4; in test [3] it was 1.3; in test [4], 1.5; in [5] it was 0.5; in test [6] it was 1.
Regarding `O=C1N=CN=C2C([C@@H]3O[C@H](CO)[C@@H](O)[C@H]3O)=NNC12` (some centres not stated), the Plaque reduction in [7], in [8], in [9], in [11], in test [12] and in test [13] was 0% each time. Moreover, the Plaque reduction is recorded as 0% in [14]; 0% in test [15]; 0% in test [16]; greater than 90% in [17]; 0% in test [18]; 0% in test [19]. Moreover, the Plaque reduction in [20] and in [21] was 0% throughout. For the same compound, the Virus rating in [10] was determined as 0.1.
For the compound `NC(=O)c1ncnc2c([C@@H]3O[C@H](CO)[C@@H](O)[C@H]3O)n[nH]c12`, the Virus rating in [22] is 0; in test [23], 0.4; in [24] it was 0.6; in test [2], 0.8; in test [25], 0; in test [3], 0.

Values taken from ChEMBL document CHEMBL1122187, “Synthesis and antiviral activity of certain carbamoylpyrrolopyrimidine and pyrazolopyrimidine nucleosides” (1982).
